The target of one data set is Dipeptidyl peptidase 4 (Homo sapiens, UniProt P27487). Briefly: Inhibition of human placental DPP4.
The next data set deals with Mus musculus. As to the kind of experiment: Reduction of glucose level in po dosed C57BL/6 mouse by oral glucose tolerance test. The format is functional, organism-based. In outline:
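Male C57BL/6 mice, 7-8 per group, fasted 20 h, given vehicle or inhibitor by oral gavage at various doses. Oral glucose challenge (5 g/kg) 60 min later. Blood glucose read at 5 time points over 120 min.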

Data set [1] has as its system Rattus norvegicus. As to the kind of experiment: Inhibition of DPP4 in po dosed Sprague-Dawley rat plasma after 24 hrs. The format is functional, organism-based. In outline:
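Sprague-Dawley rats, 4-6 per inhibitor, single oral gavage dose across a dose range. Plasma DPP-IV activity sampled 6 times over 24 h post-dose. Percent change derived by comparing each treated sample's plasma activity with its own predose activity.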

The subject of data set [2] is Rattus norvegicus. As to the kind of experiment: Toxicity in po dosed Sprague-Dawley rat assessed as maximum tolerated dose relative to Val-boroPro. The format is organism-based. The following applies: in vivo.
Data set [3] can be described thus: Toxicity in po dosed Sprague-Dawley rat assessed as maximum tolerated dose. The format is organism-based. The following applies: in vivo. In outline: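 Sprague-Dawley rats given escalating single doses; animals observed for adverse signs; lethargic or dead animals necropsied; maximum tolerated dose taken as the highest dose without adverse effects.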
Data set [4] is described as follows: Therapeutic index, ratio of MTD to drug level causing maximal reduction of glucose AUC in po dosed Sprague-Dawley rat. The following applies: in vivo.
The test system of data set [5] is Rattus norvegicus. Briefly: Inhibition of DPP4 in Sprague-Dawley rat plasma at 6 mg/kg, po after 4 hrs. The following applies: read-out: INH.

Molecules are shown by their SMILES. Bounds are passed on as bounds.

Sequence of Dipeptidyl peptidase 4 (P27487 whole entry): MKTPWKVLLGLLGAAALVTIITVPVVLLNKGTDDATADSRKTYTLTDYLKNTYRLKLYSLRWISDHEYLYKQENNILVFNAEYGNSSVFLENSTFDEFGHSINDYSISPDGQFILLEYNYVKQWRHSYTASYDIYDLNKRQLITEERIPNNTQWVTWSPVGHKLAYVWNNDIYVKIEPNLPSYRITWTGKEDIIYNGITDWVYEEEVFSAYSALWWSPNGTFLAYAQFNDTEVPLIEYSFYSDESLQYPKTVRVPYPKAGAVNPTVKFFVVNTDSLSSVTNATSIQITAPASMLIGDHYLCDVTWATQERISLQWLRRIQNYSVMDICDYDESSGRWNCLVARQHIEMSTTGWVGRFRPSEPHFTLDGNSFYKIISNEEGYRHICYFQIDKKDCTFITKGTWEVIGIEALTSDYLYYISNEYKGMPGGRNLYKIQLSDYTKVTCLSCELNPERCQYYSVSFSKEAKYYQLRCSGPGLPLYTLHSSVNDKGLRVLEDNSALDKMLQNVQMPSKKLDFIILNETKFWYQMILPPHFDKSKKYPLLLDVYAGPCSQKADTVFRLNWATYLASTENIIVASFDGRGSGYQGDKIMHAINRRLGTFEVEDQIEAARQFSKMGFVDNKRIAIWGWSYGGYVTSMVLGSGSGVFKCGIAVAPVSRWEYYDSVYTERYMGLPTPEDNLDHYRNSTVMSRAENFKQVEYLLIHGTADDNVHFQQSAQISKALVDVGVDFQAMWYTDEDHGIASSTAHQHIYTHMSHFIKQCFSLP

Turning to `NCC(=O)N1CCC[C@H]1B(O)O`, at Dipeptidyl peptidase 4, the Ki (commonly a measure of affinity in units of concentration, obtained from inhibition or displacement) is 0.4 nM.

The compound `N[C@@H](CCC(=O)O)C(=O)N1CCC[C@H]1B(O)O` showed an inhibition constant (Ki) on Dipeptidyl peptidase 4 of 1.8 nM.

For `C[C@H](N)C(=O)N1CCC[C@H]1B(O)O`, the figures for the Activity entry in the data set on Mus musculus, with Rattus norvegicus [1] and in the data set with Rattus norvegicus [2] were “Dose-dependent effect”, “Dose-dependent effect” and 200, respectively.

Regarding `CC[C@@H](C)[C@H](N)C(=O)N1CCSC1`, in data set [3], the MTD – broadly, the highest dose tested that stayed within the study's limit of toxicity – was < 300 mg/kg. In addition, in the data set with Rattus norvegicus [2], the Activity was < 12000. The selectivity ratio in data set [4] is < 15.

For `CC[C@H](C)[C@H](N)C(=O)N1CCSC1`, the MTD in data set [3] was > 700 mg/kg. For the same compound, the Activity with Rattus norvegicus [2] was > 28000. The selectivity ratio in data set [4] was > 35.

As to `C[C@H](NC(=O)[C@@H](N)CCC(=O)O)B(O)O`, the Activity entry in the data set on Mus musculus was “Dose-dependent effect”; in the data set with Rattus norvegicus [1] it was “Dose-dependent effect”; in the data set on Rattus norvegicus [2], 20000. Also, in the data set on Rattus norvegicus [5], the inhibition in vivo at 6 mg/kg amounted to 80%. Further, the MTD in data set [3] is > 500 mg/kg.

With `CC(C)[C@H](N)C(=O)N1CCC[C@H]1B(O)O` [TALABOSTAT], the Activity result with Mus musculus is “Dose-dependent effect”; in the data set with Rattus norvegicus [1], “Dose-dependent effect”; in the data set on Rattus norvegicus [2] it was 1.

In turn, `CC(=O)N[C@H](C(=O)N1CCC[C@H]1B(O)O)C(C)C` returned a Ki on Dipeptidyl peptidase 4 of 3300 nM.

Values taken from ChEMBL document CHEMBL1140098, “Dipeptide boronic acid inhibitors of dipeptidyl peptidase IV: determinants of potency and in vivo efficacy and safety” (J Med Chem, 2008).
